Assay outcomes (PubChem BioAssay)
CHOP inhibitor = blocks CHOP induction under ER stress; CHO-K1 CHOP-promoter luciferase, tunicamycin-induced, 15-18 h; inhibition, % at 10 µM; 220,000 compounds, 3.8% hits;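 active means compounds that reduced the stress-induced luciferase reporter signal by more than about 70% of percent inhibition, limit read from the data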
697 NFkB inh = lowers PMA/ionomycin-induced NF-kB signal in 697 B cells; inhibition, % at 4 µM; 697 B-cell NF-kB luciferase reporter, 16 h; AID 435022; 330,000 compounds, 0.33% hits; in the data active means inhibition above about 35%
Gli-Sufu antag = antagonists of Gli-Sufu signaling | Sufu-KO-LIGHT fibroblasts, Gli luciferase reporter luminescence | inhibition, % at 5 µM | 340,000 compounds, 0.74% hits;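 active means inhibition above about 55%, limit read from the data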
UPR CHOP act = apoptotic UPR (CHOP) activation; CHO-CHOP luciferase reporter, luminescence; percent of tunicamycin response over DMSO baseline; activation, % at 10 µM; 330,000 compounds, 0.34% hits;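 active means at 10 µM dose, activation of 40% or more, normalized to positive control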
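Assay system: CHO cells with stable CHOP pathway luciferase reporter; Buffer or medium: F12 plus 10% serum; Times: 16-18 h cell attachment, then 6 h compound exposure, 37 °C; Signal: luciferase luminescence; Read-out basis: percent activation relative to tunicamycin control; Control set: tunicamycin high control, DMSO low control.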
Jurkat NFkB inh = inhibitors of the PMA/ionomycin-induced NF-kB reporter in Jurkat cells. PMA/ionomycin-induced NF-kB luciferase reporter, luminescence. inhibition, % at 4 µM. 330,000 compounds, 0.53% hits. AID 435003; in the data active means inhibition above about 50%
XBP1 UPR activ = activators of adaptive arm of unfolded protein response (XBP1); CHO-XBP1 luciferase reporter, IRE1-XBP1 UPR activation, luminescence; percent of tunicamycin response, DMSO as zero; activation, % at 20 µM; 330,000 compounds, 0.33% hits;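 active means versus positive control, 20 µM dose yields 30% or more activation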
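Material: CHO-XBP1 cells stably carrying IRE1-XBP1-driven luciferase reporter / Amount: 1000 cells per well / Compound: 20 µM, 1% DMSO / Times: 6 h treatment, 37 °C / Detection: luciferase luminescence / Measure: % activation of reporter signal versus tunicamycin and DMSO controls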
Numbers stand for hits; n = inactive; x = no result shown. Rows were chosen to be rich in hits. Some 3.9% of all compounds tested hit in one or more screens of this group.

SMILES | CHOP inhibitor | 697 NFkB inh | Gli-Sufu antag | UPR CHOP act | Jurkat NFkB inh | XBP1 UPR activ
COCC(=O)NC1CC(C)(C)Cc2c1cnn2-c1ccc(F)cc1 (centres undefined) | x | n | n | n | n | n
CC(=NCC1CCNCC1)C1=C(O)CC(C)(C)CC1=O | 78 | n | n | n | n | n
CC(=O)c1c(C(C)=O)c(C)n(-c2nc(-c3ccc(C)c(C)c3)c(C)s2)c1C | 76 | n | n | n | n | n
N#CCCN(NC(=O)OCc1ccccc1)C(=O)OCc1ccccc1 | x | x | n | x | x | x
CCOc1ccc(Nc2nc(Nc3ccc(O)cc3)nc(C)c2[N+](=O)[O-])cc1 | 80 | n | n | n | n | n
CCOC(=O)c1c(C)[nH]c(C(=O)CSc2nnc(-c3cccs3)n2Cc2ccccc2)c1C | 79 | n | n | n | n | n
CCCCN(C(=O)C(C)Oc1cccc(Cl)c1)c1c(N)n(CCC)c(=O)[nH]c1=O (centres undefined) | x | n | n | n | n | n
N#Cc1nc(COc2ccc(Cl)cc2)oc1N1CCCCCC1 | 71 | n | n | n | n | n
CC(=O)C1=C(C)NC(SCC(N)=O)=C(C#N)C1CC(C)C (centres undefined) | n | n | n | n | n | n
Cc1ccc(C(C)C)c(OCCCN(C)Cc2ccccc2)c1 | 75 | n | n | n | n | n
COc1ccc(/C=N/NC(=O)CCn2nc(C)cc2C)cc1O | n | n | n | n | n | n
Cc1nn(-c2ccccc2)c(C)c1NC(=O)COc1ccc([N+](=O)[O-])cc1 | x | n | n | n | n | n
O=C(COc1ccc(Cl)cc1Cl)N/N=C/CCc1ccccc1 | 75 | n | n | n | n | n
Cc1ccccc1C(=O)NC(=S)Nc1ccc(S(=O)(=O)N(C)c2ccccc2)cc1 | 76.9 | n | n | n | n | n
O=P(OC1CCCCC1)(OC1CCCCC1)C(O)c1ccc(Cl)cc1Cl (centres undefined) | 92 | n | n | n | n | n
Cc1ccc(-c2nc(CSCC(=O)N3CCN(c4ccccn4)CC3)c(C)o2)cc1 | 78 | n | n | n | n | n
Cc1onc(-c2ccccc2)c1C(=O)NCc1ccc(Cl)cc1 | x | n | n | n | n | n
COc1ccc(-c2[nH]ncc2/C=N\NC(=O)c2cccs2)cc1OC | x | n | n | n | n | n
COc1ccc(NC(=O)c2oc3ccccc3c2NC(=O)c2ccco2)cc1 | n | n | n | n | n | n
O=C(Nc1cccc(Cl)c1)Nc1nnc(CC2=CCCCC2)s1 | 93 | n | n | n | n | n
COc1ccc(-n2c(C)cc(=O)[nH]c2=O)cc1 | x | n | n | n | n | n
Cc1ccc(-n2ncc3c(=O)n(-c4ccc(C)c(C)c4)c(C)nc32)cc1 | 73 | n | n | n | n | n
Cc1ccc(Cn2c(=O)n(CCC(=O)NCc3ccc4c(c3)OCO4)c(=O)c3ccccc32)cc1 | 95 | n | n | n | n | n
Cc1cc(C(=O)NC2CCCc3c2cnn3-c2ccccc2F)nc(C)n1 (centres undefined) | x | n | n | n | n | n
COc1ccc2nc(SCC(=O)Nc3ccc4c(c3)OCCO4)[nH]c2c1 | 76 | n | n | n | n | n
SMILES | CHOP inhibitor | 697 NFkB inh | Gli-Sufu antag | UPR CHOP act | Jurkat NFkB inh | XBP1 UPR activ
O=C(COC(=O)c1ccccc1C(=O)c1ccc(Cl)c([N+](=O)[O-])c1)NC1CC1 | 106 | n | n | n | n | n
CCOc1ccc(N(CC(=O)Nc2cccc(F)c2)S(=O)(=O)c2c(C)noc2C)cc1 | 72 | n | n | n | n | n
CCCCCC1CCC(c2n[nH]c(=S)n2C)CC1 (centres undefined) | 95 | n | n | n | n | n
Cc1ccc2c(NC(=O)c3ccco3)cccc2n1 | x | n | n | n | n | n
COC(=O)c1ccc(NC(=S)N2CCN(Cc3ccc(Cl)cc3)CC2)cc1 | 89.2 | n | n | n | n | n
O=[N+]([O-])c1ccc(Sc2cccc[n+]2[O-])c2nonc12 | 108 | x | 86 | x | x | x
Cc1cc(S(=O)(=O)N2CCCC2)ccc1OCC(=O)N1CCCCC1 | x | n | n | n | n | n
CC(=O)Nc1ccc(NS(=O)(=O)c2ccc(-c3cnc(C4CC4)o3)cc2)cc1 | x | n | n | n | n | n
CC(C)(C)c1cc(Cl)c(O)c(NC(=S)NC(=O)c2cccnc2)c1 | 73 | n | n | n | n | n
CCOC(=O)c1c(NC(=S)Nc2ccccc2)sc(C)c1C | n | n | n | n | n | n
COc1ccc(CN2CCN(CCc3ccccc3)C(CCO)C2)c(Cl)c1OC (centres undefined) | x | n | n | n | n | n
COc1ccc(C2N(c3ccc(C)cc3)CCN2c2ccc(C)cc2)cc1O | 95 | n | n | n | n | n
